The list is not random: actives were taken first. Their share in the collection is about 4.3%.
Rtt109 HAT inh = C. albicans Rtt109 histone acetyltransferase inhibition | AID 540336 | Q5AAJ8 | inhibition, % at 34.9 µM | 330,000 tested, 0.16% active | purified Rtt109/Vps75, ThioGlo CoA-SH fluorescence, 4 h;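 active = inhibition of at least 50% in every replicate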
Target sequence (Q5AAJ8 whole entry, looked up): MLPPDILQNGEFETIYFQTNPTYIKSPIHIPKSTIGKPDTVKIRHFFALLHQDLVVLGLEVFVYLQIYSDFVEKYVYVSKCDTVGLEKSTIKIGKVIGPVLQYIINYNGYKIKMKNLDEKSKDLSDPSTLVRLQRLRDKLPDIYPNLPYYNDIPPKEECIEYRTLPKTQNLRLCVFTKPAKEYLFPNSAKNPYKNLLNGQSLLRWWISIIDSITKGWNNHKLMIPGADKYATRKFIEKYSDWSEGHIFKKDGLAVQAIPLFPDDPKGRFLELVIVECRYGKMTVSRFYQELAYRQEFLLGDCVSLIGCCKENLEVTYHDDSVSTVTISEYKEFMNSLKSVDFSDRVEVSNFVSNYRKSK
CAL PDZ FP-1 = inhibitors of human CAL PDZ peptide binding; Q9HD26; 330,000 tested, 0.02% active; inhibition, % at 20 µM; purified CAL PDZ, TMR-peptide fluorescence polarization, 1 h; AID 504414;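 active = highest replicate inhibition of at least 40%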
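Read-out basis: mP drop reported as inhibition | Assay system: Tagged CAL PDZ protein CerCALP, purified | Benchmarks: Unlabelled peptide for full inhibition, DMSO wells as neutral | Schedule: 1 h incubation at room temperature before polarization reading | Buffer or medium: Sodium phosphate/NaCl buffer pH 7.4 with TCEP, IgG, Thesit | Doses: Single point, 20 µM | Measured by: Fluorescence polarization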
ALR inh = blocks human ALR sulfhydryl oxidase activity. P55789. inhibition, % (no concentration beside the values). AID 485317. 290,000 tested, 3.8% active. purified ALR, DTT oxidation, H2O2 HRP-luminol luminescence;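 active = mean replicate inhibition above about 79%, with every replicate also reaching it, limit read from the data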
CAL PDZ FP-2 = inhibitors of human CAL PDZ peptide binding; 300,000 tested, 0.92% active; Q9HD26; purified CAL PDZ, TMR-peptide fluorescence polarization, 1 h; inhibition, % at 24.9 µM; AID 602252;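 active = mean inhibition of at least 30% with at least half of replicates also reaching 30%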
DYRK1A inh = inhibitors of rat Dyrk1A kinase; ADP-Glo luminescence, NFATc1 peptide; inhibition, % at 12.5 µM; 310,000 tested, 0.43% active; AID 504441; Q63470; in the data active = inhibition above about 50%
Numbers stand for hits; n = inactive; x = no result shown.

SMILES | Rtt109 HAT inh | CAL PDZ FP-1 | ALR inh | CAL PDZ FP-2 | DYRK1A inh
Cc1ccc(NC(=S)N(CCN2CCOCC2)Cc2cc3cc4c(cc3[nH]c2=O)OCCO4)cc1 | n | n | x | n | n
COC(=O)c1ccc(C(=O)OCCCc2nc3ccc(N)cc3[nH]2)cc1 | n | n | 89.6 | n | n
CCC(=O)Nc1ccc(C(=O)CSc2nnc(-c3ccc(O)cc3)n2CC2CCCO2)cc1OC (stereo not drawn) | n | n | 82 | x | n
Cc1ccc(CNC(=O)c2cc(=O)c3ccc(C)cc3o2)cc1 | n | n | n | n | n
COc1cccc(NC(=O)CSCc2cc(=O)n3ccsc3n2)c1 | n | n | 99 | n | n
O=C(CC1C(=O)NCCN1Cc1cccc(F)c1)NCCCCCN1CCOCC1 (stereo not drawn) | n | n | n | 48 | n
COc1ccccc1N1CCN(/N=C(\C)c2ccc(O)cc2)CC1 | n | n | 98.9 | n | n
O=[N+]([O-])c1ccc(-c2nc(Nc3ccc(O)cc3)c3ccccc3n2)cc1 | n | n | n | n | n
Oc1ccc(Nc2nc3ccccc3nc2Nc2ccc(O)cc2)cc1 | n | n | 96 | n | n
Cc1cccc(NC(=O)N2CCC(NC(=O)c3ccco3)CC2)c1 | n | x | n | n | n
CCOc1cccc(-c2cc(C(=O)NN)[nH]n2)c1 | n | n | 79 | n | n
CCN(CCCNC(=O)CNC(=O)Cn1cnc2ccccc2c1=O)c1cccc(C)c1 | n | n | x | x | n
COc1cc(SC#N)ccc1N=Cc1c(C)[nH]n(-c2ccc(Cl)cc2)c1=O | n | n | n | n | n
CCn1cc(Br)c(C(=O)Nc2cccc(SC)c2)n1 | n | n | 98.6 | n | n
O=C(Nc1nc2ccc(SC(F)F)cc2s1)c1ccc(NS(=O)(=O)c2ccc(F)c(F)c2)cc1 | n | n | 98.6 | n | n
CN(C)c1ccc(/C=C/c2cc[n+]([O-])cc2)cc1 | x | x | 99 | x | x
CCn1c(SCC(=O)Nc2ccc(N3CCOCC3)cc2)nnc1C1CC1 | n | n | 99 | n | n
Cc1ccc(/C=N/n2c(-c3cccnc3)n[nH]c2=S)s1 | n | n | 76.0 | n | n
O=C(COc1ccccc1Cl)NCCCNC(=O)c1cccnc1 | n | n | n | x | n
Cc1oc2c(O)c(O)ccc2c(=O)c1-c1cnn(-c2ccccc2)c1 | x | n | 99.7 | n | n
COCCN(C(=O)C1CCC1)c1c(N)n(CC(C)C)c(=O)[nH]c1=O | n | n | n | n | n
O=c1c(Cc2ccccc2)c(O)ccn1Cc1ccc2c(c1)OCO2 | n | n | n | x | n
CCN(CC)c1ccc(C(=O)OCC(=O)NC(C)(C)C)cc1 | n | n | x | n | n
C=CCOc1ccc(/C=C/C(=O)OCC(=O)N2CCN(S(=O)(=O)c3ccc(C)cc3C)CC2)cc1 | n | n | x | 47.1 | n
COc1ccc(OC)c(NC(=O)CN2c3cccc4cccc(c34)S2(=O)=O)c1 | n | n | x | n | n
SMILES | Rtt109 HAT inh | CAL PDZ FP-1 | ALR inh | CAL PDZ FP-2 | DYRK1A inh
C/C(=N\Nc1ccc([N+](=O)[O-])cc1[N+](=O)[O-])C(C)(C)C(C(=O)O)C(=O)O | n | n | 83 | n | n
Nc1ccc(Sc2ccccc2CC(=O)O)cc1 | x | x | 99 | x | x
CCOc1ccccc1C(C(=O)NC1CCCC1)N(C(=O)c1csnn1)C1CC1 (stereo not drawn) | n | n | n | n | n
CCN(CC(=O)Nc1c(F)cccc1F)C(=O)c1csc2c1CCCC2 | n | n | n | n | n
CN1C(C)(C)CC(=NOC(=O)c2ccccc2)CC1(C)C | n | n | x | 62 | n
CC(C)[C@H](NS(=O)(=O)c1ccccc1)C(=O)Nc1ccccc1N1CCOCC1 | n | n | n | n | n
COc1ccc(C2=Nn3c(nnc3C(F)(F)F)SC2)cc1 | n | n | n | n | n
Oc1ccc(/C=N/Nc2ccccc2)cc1 | n | n | n | n | n
CCc1ccc(-c2cc3c(=O)n(CC(=O)N4CCCCCC4)nc(C)n3n2)cc1 | n | n | n | n | n
CN(C)c1ccc(/C=C/c2nc3ccccc3c(=O)n2-c2ccc(C(=O)O)cc2)cc1 | n | n | 99.0 | n | n
O=C(CSc1nnc(-c2cccnc2)n1Cc1ccco1)c1ccccc1 | n | n | n | n | n
CCCCNC(=O)c1cc2c(-c3ccc(Cl)cc3)nn(C)c2s1 | n | n | n | x | n
Cc1ccc(-n2c(CCC(=O)O)ccc2-c2cccs2)cc1C | n | n | x | n | n
CCOc1ccc(NS(=O)(=O)c2cccc(C(=O)N(C)Cc3ccco3)c2)cc1 | n | n | n | n | x
CSc1nn2c(C(F)(F)F)cc(C(F)(F)F)nc2c1C(=O)O | n | n | x | n | n
Fc1ccc(-c2n[nH]c(=S)n2CC2CCCO2)cc1 (stereo not drawn) | n | n | n | n | n
COc1cc(/C=N/Nc2ccccn2)cc(OC)c1O | n | n | 99 | n | n
